Assay results gathered from unrelated publications.
Compare with care: the assays were run in different laboratories.
LCK: Tyrosine-protein kinase Lck (LCK, Homo sapiens, UniProt P06239)
NMUR1: Neuromedin-U receptor 1 (NMUR1, Homo sapiens, UniProt Q9HB89)
PIP4K2C: Phosphatidylinositol 5-phosphate 4-kinase type-2 gamma (PIP4K2C, Homo sapiens, UniProt Q8TBX8)

| SMILES | target | read-out | action | method | setting | measurement | result |
| --- | --- | --- | --- | --- | --- | --- | --- |
| Cc1cnc(-c2ccc(-c3ccc(NC(=O)Nc4c(F)cc(F)cc4F)cc3F)c3c2C(=O)NC3)[nH]1 | LCK | binding | – | competition with immobilised ligand | – | Kd | 11 nM |
| CC(C)C[C@H](NC(=O)[C@H](Cc1ccccc1)NC(=O)[C@@H](N)Cc1ccc(O)cc1)C(=O)N[C@@H](Cc1ccccc1)C(=O)N[C@@H](CCCNC(=N)N)C(=O)N1CCC[C@H]1C(=O)N[C@@H](CCCNC(=N)N)C(=O)N[C@@H](CC(N)=O)C(N)=O | NMUR1 | β-arrestin recruitment | agonist | – | – | EC50 | 1.7 nM |
| COc1ccc2c(Oc3ccc4c(C(=O)Nc5ccccc5N)cccc4c3)ccnc2c1 | Mitogen-activated protein kinase 9 (MAPK9, Homo sapiens, UniProt P45984) | enzyme activity | inhibitor | – | – | IC50 | > 500 nM |
| CC(C)(C)CC(C)(C)c1ccc(O)cc1 | Estrogen receptor beta (ESR2, Homo sapiens, UniProt Q92731) | reporter gene | agonist | luciferase | – | EC50 | 197 nM |
| O=C(/C=C/c1ccc(O)c2c1[C@H](C(=O)O[C@H](Cc1ccc(O)c(O)c1)C(=O)O)[C@@H](c1ccc(O)c(O)c1)O2)O[C@H](Cc1ccc(O)c(O)c1)C(=O)O | Platelet glycoprotein 4 (CD36, Homo sapiens, UniProt P16671) | binding | – | SPR | – | Kd | 3740 nM |
| CN1CC(Oc2cnc(C#N)cc2-c2ccn3nc(NC(=O)C4CC4)cc3c2)C1 | LCK | enzyme activity | inhibitor | – | – | Ki | 220 nM |
| Cc1cc2nc3c(=O)[nH]c(=O)nc-3n(C[C@H](O)[C@H](O)[C@H](O)COP(=O)(O)OP(=O)(O)OC[C@H]3O[C@@H](n4cnc5c(N)ncnc54)[C@H](O)[C@@H]3O)c2cc1C | Alpha-crystallin B chain (CRYAB, Homo sapiens, UniProt P02511) | binding | – | – | lysate | Kd | 152 nM |
| Nc1ccn([C@@H]2O[C@H](COP(=O)(O)OP(=O)(O)OP(=O)(O)O)[C@@H](O)[C@H]2O)c(=O)n1 | virB (Shigella flexneri, UniProt P0A247) | binding | – | ITC | – | Kd | 9300 nM |
| C[S+](CC[C@H](N)C(=O)O)C[C@H]1O[C@@H](n2cnc3c(N)ncnc32)[C@H](O)[C@@H]1O (stereo partly drawn) | tRNA (guanine-N(1)-)-methyltransferase (trmD, Escherichia coli, UniProt P0A873) | binding | – | fluorescence | – | Kd | 1400 nM |
| CC(C)C[C@H](NC(=O)[C@H](Cc1ccccc1)NC(=O)[C@H](Cc1ccc(O)cc1)NC(=O)CNC(=O)[C@H](CCCNC(=N)N)NC(=O)[C@H](CO)NC(=O)[C@H](CCC(N)=O)NC(=O)[C@H](CO)NC(=O)[C@H](C)NC(=O)[C@H](Cc1ccccc1)NC(=O)[C@@H]1CCCN1C(=O)[C@H](CO)NC(=O)[C@H](CCC(N)=O)NC(=O)[C@H](Cc1ccccc1)NC(=O)[C@H](CCC(=O)O)NC(=O)[C@H](CCC(=O)O)NC(=O)[C@H](CC(=O)O)NC(=O)[C@@H](NC(=O)[C@H](CCCNC(=N)N)NC(=O)[C@@H](N)Cc1ccccc1)C(C)C)C(=O)N[C@@H](Cc1ccccc1)C(=O)N[C@@H](CCCNC(=N)N)C(=O)N1CCC[C@H]1C(=O)N[C@@H](CCCNC(=N)N)C(=O)N[C@@H](CC(N)=O)C(N)=O | NMUR1 | inositol phosphate | agonist | – | – | EC50 | 0.123 nM |
| Nc1ncc2c(n1)-c1c([nH]c3ccc(C#CC4CC4)cc13)CCCC2 | PIP4K2C | binding | – | competition with immobilised ligand | – | Kd | 6400 nM |
| C[C@@]12CCC(=O)N1c1cc(Nc3ncc(Cl)c(-c4cccc(-c5ccccc5)c4)n3)cnc1OC2 | PIP4K2C | binding | – | – | – | Kd | 0.45 nM |
